From ChEMBL document CHEMBL4308909, “Synthesis, Antioxidant Activity and Cytotoxicity of N-Functionalized Organotellurides” (Bioorg Med Chem, 2019) come the findings set out here.

The nature of data set [1]: Antioxidant activity of the compound assessed as DPPH radical scavenging activity after 30 mins by spectrophotometric method. It is filed as functional. In a few lines: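 Methanolic DPPH (130 μmol L⁻¹ before mixing, 1:1 with sample) mixed with methanolic samples at several concentrations, 30 min at room temperature in the dark, absorbance at 517 nm. Percent scavenging calculated against a methanol-plus-DPPH control. IC50 from linear regression, triplicate. Quercetin reference.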

Data set [2] concerns L929. Kind of data set: Cytotoxicity against mouse L929 cells assessed as reduction in cell viability at 1.9 to 15.6 ug/ml after 24 hrs by neutral red staining-based spectrophotometric analysis. As to conditions: l929, 24 h. In a few lines: (§1)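 L929 fibroblasts grown in DMEM with 2 mM L-glutamine, 10% FBS, penicillin/streptomycin, 37 °C, 5% CO₂. Cells seeded at 2.5 × 10⁵ cells ml⁻¹ and treated after 24 h with 1.95–15.625 μg mL⁻¹ for 24 h (DMSO ≤1.5% final). Neutral red (40 μg mL⁻¹) for 3 h, fixed, dye extracted with ethanol/acetic acid, read at 540 nm. Compared with negative control by Tukey's test.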

Data set [3] in a line: Antioxidant activity assessed as ferric ion reducing activity by measuring trolox equivalents after 40 mins by FRAP assay. It is filed as functional. The method in brief: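 Samples at several concentrations incubated with reagent at 37 °C for 40 min in the dark, absorbance read at 593 nm. Expressed as trolox equivalent antioxidant capacity. Quercetin reference.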
Data set [4] in a line: Antioxidant activity assessed as ABTS radical scavenging activity after 16 hrs by spectrophotometric analysis. It is filed as functional. In a few lines:
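ABTS radical cation generated from ABTS (7 mmol L⁻¹) plus potassium persulfate (140 mmol L⁻¹), 16 h at room temperature in the dark, diluted in ethanol to absorbance 0.70 at 734 nm. Sample added at several concentrations, read at 734 nm after 6 min. Trolox calibration curve (20–600 μmol L⁻¹) in ethanol, results in mmol TE g⁻¹. Quercetin reference.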

Data set [5] has as its system L929. Nature of the data set: Cytotoxicity against mouse L929 cells assessed as reduction in cell viability at 3.9 to 15.6 ug/ml after 24 hrs by neutral red staining-based spectrophotometric analysis. To be noted: l929, 24 h. The method in brief:
as §1

Data set [6] concerns L929. Nature of the data set: Cytotoxicity against mouse L929 cells assessed as reduction in cell viability at 1.9 ug/ml after 24 hrs by neutral red staining-based spectrophotometric analysis. As to conditions: l929, 24 h. The method in brief:
as §1

The structures appear in SMILES notation. ≈ marks a conversion by molar mass, not a printed value. Calls of active or inactive are those of the source. No cut-off for these calls is given here.

As for `CCCC[Se]c1cccc(C(C)N)c1` (centres undefined), in data set [1], the 50% inhibitory concentration (IC50) is greater than 100 µg/mL.
For the molecule `CCCC[Te]c1ccc(/C(C)=N/N)cc1`, the Activity entry in data set [2] is “Non-Toxic”. For the same molecule, in data set [1], the IC50 is 5.08 µg/mL.
`CCCC[Te]c1ccc(C(C)NCC(C)C)cc1` (centres undefined): the result in data set [3] and in data set [4] was inactive. Further, the concentration for half-maximal inhibition (IC50) in data set [1] was 12.49 µg/mL. Also, in data set [5], the Activity entry is “Non-Toxic”.
For `CCCC[Se]c1ccc(C(C)NCC(C)C)cc1` (centres undefined), in data set [1], the IC50 is greater than 100 µg/mL.
With `CCCCNC(C)c1ccc([Te]CCCC)cc1` (centres undefined), the result in data set [3] and in data set [4] was inactive. In addition, the IC50 in data set [1] was 8.63 µg/mL. For the same molecule, the Activity result in data set [5] was “Non-Toxic”.
For the molecule `CCCC[Te]c1ccc(C(C)NCc2ccccc2)cc1` (centres undefined), the outcome in data set [3] and in data set [4] was inactive. For the same molecule, the IC50 in data set [1] stood at 11.41 µg/mL. The Activity entry in data set [5] is “Non-Toxic”.
Turning to `CCCC[Te]c1cccc(/C(C)=N/O)c1`, the outcome in data set [3] and in data set [4] was Active. For the same molecule, the IC50 in data set [1] stood at 5.12 µg/mL. The Activity result in data set [6] is recorded as “Non-Toxic”; in data set [5], “Toxic”.
As to `C=CCNC(C)c1ccc([Te]CCCC)cc1` (centres undefined), the IC50 in data set [1] was greater than 100 µg/mL.
With `O=c1c(O)c(-c2ccc(O)c(O)c2)oc2cc(O)cc(O)c12` [QUERCETIN], the result in data set [3] and in data set [4] was Active. The IC50 in data set [1] came to 2.54 µg/mL (≈ 8.4 µM).
With `CCCC[Te]c1ccc(C(C)N)cc1` (centres undefined), the result in data set [3] and in data set [4] was Active. In addition, the IC50 in data set [1] came out at 12.07 µg/mL. Also, the results for the Activity result in data set [6] and in data set [5] were “Non-Toxic” and “Toxic”, respectively.
Consider `CCCC[Te]c1ccc(/C(C)=N/O)cc1`, for which the outcome in data set [3] and in data set [4] was Active. Besides, the IC50 in data set [1] is 7.79 µg/mL. Moreover, the Activity result in data set [6] is listed as “Non-Toxic”; in data set [5] it was “Toxic”.
On to `CCCC[Se]c1ccc(C(C)N)cc1` (centres undefined), for which the IC50 in data set [1] was greater than 100 µg/mL.
As for `C/C(=N\O)c1ccc([Te]CCCO)cc1`, the Activity result in data set [2] is “Non-Toxic”. Also, the result in data set [3] was inactive. Further, in data set [1], the half-maximal inhibitory concentration (IC50) amounted to 13.06 µg/mL.
On to `CCCC[Te]c1cccc(C(C)N)c1` (centres undefined), for which the result in data set [3] and in data set [4] was Active. In addition, the 50% inhibitory concentration (IC50) in data set [1] came to 19.22 µg/mL. Besides, the figures for the Activity result in data set [6] and in data set [5] were “Non-Toxic” and “Toxic”, respectively.

What is called IC50 is the concentration at which inhibition is half-maximal.
